Test results published in ChEMBL document CHEMBL1122835, “Synthesis and pharmacology of the potent angiotensin-converting enzyme inhibitor N-[1(S)-(ethoxycarbonyl)-3-phenylpropyl]-(S)-alanyl-(S)-pyroglutamic acid” (J Med Chem, 1985).

Experiments:
[1] = tested on: Rattus norvegicus; experiment: Hypotensive activity was determined in low-sodium treated rat, dose 3 mg/kg administered orally at 5 hr; type: functional; settings: route oral
Method in brief: (§1)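 Male CD rats, 11 weeks old, kept on a sodium-deficient diet for 3 weeks and fasted overnight, were dosed orally with aqueous solutions (5 mL/kg), water as control. Systolic pressure measured by tail cuff at the stated post-dose time. ANOVA with Duncan's test.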

[2] = tested on: Rattus norvegicus; experiment: Decrease in systolic blood pressure of Spontaneous Hypertensive Rats (SHR) pretreated with hydrochlorothiazide upon oral administration at 10 mm/kg; type: functional, Artery
Method in brief: (§2)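 Male SHR, 13 weeks old, given HCTZ 25 mg/kg po in 0.25% methylcellulose daily for 3 days. Drug given orally in water (5 mL/kg) 1 h after the third dose. Tail-cuff systolic pressure and pulse-count heart rate taken 1.5 h later after 20 min warming at 38 °C. ANOVA with Duncan's test; ED30 by linear regression.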

[3] = tested on: Rattus norvegicus; experiment: Effect on vasopressor response caused by angiotensin I (AI) in anesthetized normotensive rat, administered intravenously at dose 0.27 mg/kg; type: functional; settings: route intravenous
Method in brief: (§3)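 Male Charles River CD rats, 380–500 g, anesthetized with pentobarbital Na 15 mg/kg plus barbital 220 mg/kg ip, held at 37 °C. Femoral artery pressure recorded. AI 0.3 μg/kg and AII 0.1 μg/kg given iv as challenges. Cumulative iv drug in saline, 0.01–0.81 mg/kg, each dose followed by AI/AII challenges at 5-min intervals. ED50 = 50% change from control response, by linear regression.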

[4] = tested on: Rattus norvegicus; experiment: Activity against the bradykinin Response in anesthetized normotensive rat, administered intravenously at dose 0.030 mg/kg; type: functional; settings: dose 0.03 mg/kg; route intravenous
Method in brief: (§4)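 Anesthetized (pentobarbital/barbital ip) male Charles River CD rats, 380–500 g, kept at 37 °C. Femoral artery blood pressure recorded. Control depressor response to bradykinin 1 μg/kg iv, then cumulative iv drug in 0.9% saline (1 mL/kg), 0.0033–0.27 mg/kg. Bk challenge 5 min after each dose. ED50 = dose giving a 50% change from control, by linear regression; N = 8.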

[5] = tested on: Rattus norvegicus; experiment: Change in heart rate was determined at a dose 3 mg/kg; type: functional; method in brief: as §2
[6] = tested on: Rattus norvegicus; experiment: Hypotensive activity was determined in low-sodium treated rat, dose 30 mg/kg administered orally at 2 hr; type: functional; settings: route oral; method in brief: as §1
[7] = species on record: Rattus norvegicus; experiment: Effective dose was determined to increase the vasoResponse in rat; type: functional; method in brief: as §4
[8] = tested on: Rattus norvegicus; experiment: Percent decrease in angiotensin I pressor response was measured in rat, administered intravenously at dose 0.81 mg/kg; type: functional; settings: route intravenous
Method in brief: (§5)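 Anesthetized (pentobarbital Na 15 mg/kg + barbital 220 mg/kg ip), tracheotomized male Charles River CD rats, 380–500 g, femoral cannulas, heated board at 37 °C. Control pressor responses to angiotensin I 0.3 μg/kg then angiotensin II 0.1 μg/kg iv; drug iv in 0.9% saline (free base), AI and AII repeated at 5-min intervals, cumulative 0.01–0.81 mg/kg. Peak arterial pressure rise versus control.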

[9] = tested on: Rattus norvegicus; experiment: Change in heart rate was determined at a dose 30 mg/kg; type: functional; method in brief: as §2
[10] = Half life was determined; type: ADME; settings: rat
Method in brief: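 Rats anesthetized with pentobarbital/barbital received a single iv dose, 0.2 or 0.08 mg/kg. AI 0.3 μg/kg iv given at 5 min, then every 10 min for 210 min. Half-life = time for the AI pressor response to fall to 50% of its peak inhibition.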

[11] = tested on: Rattus norvegicus; experiment: Effective dose to produce AcE inhibition in rat, administered intravenously; type: functional; settings: iv; method in brief: as §3
[12] = tested on: Rattus norvegicus; experiment: Decrease in systolic blood pressure of Spontaneous Hypertensive Rats (SHR) pretreated with hydrochlorothiazide upon oral administration at 3 mm/kg; type: functional, Artery; method in brief: as §2
[13] = tested on: Rattus norvegicus; experiment: Effect on vasopressor response caused by angiotensin I (AI) in anesthetized normotensive rat, administered intravenously at dose 0.090 mg/kg; type: functional; settings: dose 0.09 mg/kg; route intravenous; method in brief: as §3
[14] = tested on: Rattus norvegicus; experiment: Effect on vasopressor response caused by angiotensin I (AI) in anesthetized normotensive rat, administered intravenously at dose 0.010 mg/kg; type: functional; settings: dose 0.01 mg/kg; route intravenous; method in brief: as §3
[15] = tested on: Rattus norvegicus; experiment: Hypotensive activity was determined in low-sodium treated rat, dose 10 mg/kg administered orally at 2 hr; type: functional; settings: route oral; method in brief: as §1
[16] = tested on: Rattus norvegicus; experiment: Decrease in systolic blood pressure of Spontaneous Hypertensive Rats (SHR) pretreated with hydrochlorothiazide upon oral administration at 30 mm/kg; type: functional, Artery; method in brief: as §2
[17] = tested on: Rattus norvegicus; experiment: Hypotensive activity was determined in low-sodium treated rat, dose 10 mg/kg administered orally at 5 hr; type: functional; settings: route oral; method in brief: as §1
[18] = species on record: Rattus norvegicus; experiment: Dose required to reduce systolic blood pressure by 30 mmHg; type: functional; settings: Artery; method in brief: as §2
[19] = tested on: Rattus norvegicus; experiment: Activity against the bradykinin Response in anesthetized normotensive rat, administered intravenously at dose 0.010 mg/kg; type: functional; settings: dose 0.01 mg/kg; route intravenous; method in brief: as §4
[20] = tested on: Rattus norvegicus; experiment: Percent decrease in angiotensin I pressor response was measured in rat, administered intravenously at dose 0.27 mg/kg; type: functional; settings: route intravenous; method in brief: as §5
[21] = tested on: Rattus norvegicus; experiment: Effect on vasopressor response caused by angiotensin I (AI) in anesthetized normotensive rat, administered intravenously at dose 0.81 mg/kg; type: functional; settings: route intravenous; method in brief: as §3
[22] = tested on: Rattus norvegicus; experiment: Percent change was determined in bradykinin depressor response in anesthetized normotensive rat, administered intravenously at dose 0.030 mg/kg; type: functional; settings: dose 0.03 mg/kg; route intravenous
Method in brief: (§6)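 Male Charles River CD rats (380–500 g), pentobarbital Na 15 mg/kg plus barbital 220 mg/kg ip, tracheotomized, femoral artery/vein cannulated, kept at 37 °C. Control bradykinin 1 μg/kg iv depressor response, separate from angiotensin tests; drug iv in 0.9% saline (1 mL/kg, free base) 10 min later, Bk 5 min after each cumulative dose (0.0033–0.27 mg/kg). Maximum fall in arterial pressure versus control response; N = 8.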

[23] = tested on: Rattus norvegicus; experiment: Change in heart rate was determined at a dose 10 mg/kg; type: functional; method in brief: as §2
[24] = tested on: Rattus norvegicus; experiment: Percent decrease in angiotensin I pressor response was measured in rat, administered intravenously at dose 0.030 mg/kg; type: functional; settings: dose 0.03 mg/kg; route intravenous; method in brief: as §5
[25] = tested on: Rattus norvegicus; experiment: Percent decrease in angiotensin I pressor response was measured in rat, administered intravenously at dose 0.090 mg/kg; type: functional; settings: dose 0.09 mg/kg; route intravenous; method in brief: as §5
[26] = tested on: Rattus norvegicus; experiment: Percent change was determined in bradykinin depressor response n anesthetized normotensive rat, administered intravenously at dose 0.090 mg/kg; type: functional; settings: dose 0.09 mg/kg; route intravenous; method in brief: as §6
[27] = tested on: Rattus norvegicus; experiment: Percent decrease in angiotensin I pressor response was measured in rat, administered intravenously at dose 0.010 mg/kg; type: functional; settings: dose 0.01 mg/kg; route intravenous; method in brief: as §5
[28] = tested on: Rattus norvegicus; experiment: Percent change was determined in bradykinin depressor response in anesthetized normotensive rat, administered intravenously at dose 0.010 mg/kg; type: functional; settings: dose 0.01 mg/kg; route intravenous; method in brief: as §6
[29] = tested on: Rattus norvegicus; experiment: Activity against the bradykinin Response in anesthetized normotensive rat, administered intravenously at dose 0.0033 mg/kg; type: functional; settings: route intravenous; method in brief: as §4
[30] = tested on: Rattus norvegicus; experiment: Activity against the bradykinin Response in anesthetized normotensive rat, administered intravenously at dose 0.090 mg/kg; type: functional; settings: dose 0.09 mg/kg; route intravenous; method in brief: as §4
[31] = tested on: Rattus norvegicus; experiment: Percent change was determined in bradykinin depressor response in anesthetized normotensive rat, administered intravenously at dose 0.0033 mg/kg; type: functional; settings: route intravenous; method in brief: as §4
[32] = tested on: Rattus norvegicus; experiment: Hypotensive activity was determined in low-sodium treated rat, dose 3 mg/kg administered orally at 2 hr; type: functional; settings: route oral; method in brief: as §1
[33] = tested on: Rattus norvegicus; experiment: Effect on vasopressor response caused by angiotensin I (AI) in anesthetized normotensive rat, administered intravenously at dose 0.030 mg/kg; type: functional; settings: dose 0.03 mg/kg; route intravenous; method in brief: as §3
[34] = tested on: Rattus norvegicus; experiment: Hypotensive activity was determined in low-sodium treated rat, dose 30 mg/kg administered orally at 5 hr; type: functional; settings: route oral; method in brief: as §1
[35] = molecular target: T1, Angiotensin-converting enzyme (Rattus norvegicus) (UniProt P47820); experiment: Inhibitory activity was determined against Angiotensin I converting enzyme; type: functional
T1 sequence (whole entry): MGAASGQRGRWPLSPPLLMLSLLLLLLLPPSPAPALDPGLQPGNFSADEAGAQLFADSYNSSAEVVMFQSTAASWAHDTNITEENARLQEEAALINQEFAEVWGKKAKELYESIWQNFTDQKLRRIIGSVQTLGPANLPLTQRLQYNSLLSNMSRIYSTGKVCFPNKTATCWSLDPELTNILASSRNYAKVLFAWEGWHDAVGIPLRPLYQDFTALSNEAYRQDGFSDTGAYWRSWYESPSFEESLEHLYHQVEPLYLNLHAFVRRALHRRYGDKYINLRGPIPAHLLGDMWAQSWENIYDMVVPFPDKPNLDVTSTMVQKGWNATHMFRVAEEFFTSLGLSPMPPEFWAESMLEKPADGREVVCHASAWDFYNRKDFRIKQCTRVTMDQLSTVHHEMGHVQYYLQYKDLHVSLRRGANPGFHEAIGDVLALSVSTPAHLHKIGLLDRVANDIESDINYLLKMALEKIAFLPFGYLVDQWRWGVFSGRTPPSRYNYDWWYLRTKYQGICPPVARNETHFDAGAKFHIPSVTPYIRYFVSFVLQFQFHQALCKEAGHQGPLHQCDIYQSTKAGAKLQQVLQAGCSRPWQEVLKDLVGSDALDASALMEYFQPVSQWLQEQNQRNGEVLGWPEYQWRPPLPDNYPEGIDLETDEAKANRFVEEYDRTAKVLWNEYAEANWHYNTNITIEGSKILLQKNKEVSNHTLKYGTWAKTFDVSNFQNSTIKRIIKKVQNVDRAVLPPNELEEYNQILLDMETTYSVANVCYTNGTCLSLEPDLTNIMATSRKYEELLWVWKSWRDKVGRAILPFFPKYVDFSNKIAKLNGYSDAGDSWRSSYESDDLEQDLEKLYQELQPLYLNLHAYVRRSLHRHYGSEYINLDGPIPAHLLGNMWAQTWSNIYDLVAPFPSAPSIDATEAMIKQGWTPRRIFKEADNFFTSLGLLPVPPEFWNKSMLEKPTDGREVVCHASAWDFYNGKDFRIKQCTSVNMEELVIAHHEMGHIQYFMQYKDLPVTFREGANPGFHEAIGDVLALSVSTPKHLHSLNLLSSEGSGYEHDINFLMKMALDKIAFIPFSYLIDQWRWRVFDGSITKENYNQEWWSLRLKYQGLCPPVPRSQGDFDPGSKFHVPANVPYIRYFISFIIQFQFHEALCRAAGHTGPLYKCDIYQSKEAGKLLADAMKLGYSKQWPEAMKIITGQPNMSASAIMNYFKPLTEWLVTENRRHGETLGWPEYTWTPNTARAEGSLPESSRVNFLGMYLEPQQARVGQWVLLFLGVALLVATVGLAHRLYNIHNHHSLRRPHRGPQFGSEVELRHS

CCOC(=O)[C@H](CCc1ccccc1)N[C@@H](C)C(=O)N1CCC[C@H]1C(=O)O [ENALAPRIL]
Activity [1]: 128 mmHg
Blood pressure [2]: 169 mmHg
Response [3]: 8 mmHg
Response [4]: -61 mmHg
Heart rate [5]: 378 beats min-1
Activity [6]: 134 mmHg
ED50 [7]: 0.0097 mg/kg
Decrease [8]: 84%
Heart rate [9]: 386 beats min-1
half-life [10]: 2.5 h
ED50 [11]: 0.066 mg/kg
Blood pressure [12]: 199 mmHg
Response [13]: 17 mmHg
Response [14]: 37 mmHg
Activity [15]: 138 mmHg
Blood pressure [16]: 163 mmHg
Activity [17]: 123 mmHg
ED30 [18]: 1.5 mg/kg
Response [19]: -45 mmHg
Decrease [20]: 81%
Response [21]: 7 mmHg
Change [22]: 110%
Heart rate [23]: 380 beats min-1
Decrease [24]: 37%
Decrease [25]: 60%
Change [26]: 107%
Decrease [27]: 14%
Change [28]: 55%
Response [29]: -27 mmHg
Response [30]: -60 mmHg
Change [31]: -7%
Activity [32]: 148 mmHg
Response [33]: 27 mmHg
Activity [34]: 128 mmHg

CCOC(=O)[C@H](CCc1ccccc1)N[C@H](C)C(=O)N1C(=O)CC[C@H]1C(=O)O
ED50 [35]: 4 mg/kg
